# APJ antag – APJ receptor antagonism. P35414. CHO-K1 APJ beta-arrestin complementation, luminescence. inhibition, % at 20 µM. 330,000 tested, 0.32% active;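 active = inhibition above about 40% at 20 µM, limit read from the data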;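 also: cells challenged with 10 nM apelin-13 agonist together with compound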
# APJ ag – APJ receptor agonism. P35414. CHO-K1 APJ PathHunter beta-arrestin, luminescence; 0% DMSO wells, 100% apelin. activation, % at 20 µM. 330,000 tested, 0.11% active. AID 2520;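 active = activation more than six SD over the plate average, tested at 20 µM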
#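 Assay system – PathHunter CHO-K1 APJ (AGTRL-1) beta-arrestin reporter cells · Compound – one dose, 20 µM compound, 1% DMSO · Timing – compound 90 min 25 °C, reagent 1 h · Measured by – luminescence from split beta-galactosidase complementation, Galacton Star/Emerald II substrate · Measure – beta-arrestin recruitment to APJ as agonist activity, luminescent signal · Benchmarks – DMSO vs Apelin-13 10 nM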
# B2AR ag – agonists of human beta-2 adrenergic receptor inducing internalization; P07550; Am2.2-beta2AR cells, FAP receptor internalization, flow cytometry; response, % (test concentration not listed); 340,000 tested, 0.43% active;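 active = response above a set limit, near 3 SD of response in nonfluorescent compounds, cut at about 42% in these data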
# CCR6 antagonist – antagonists of human CCR6 receptor | inhibition, % at 20 µM | P51684 | 340,000 tested, 0.49% active | CHO-K1 CCR6 PathHunter beta-arrestin, luminescence, CCL20-stimulated;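 active = compounds whose inhibition of the agonist-driven luminescence signal at 20 µM reaches about 50%, limit read from the data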;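 also: cells stimulated with CCL20 at 14 nM final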
# Target sequence (P51684 whole entry, looked up): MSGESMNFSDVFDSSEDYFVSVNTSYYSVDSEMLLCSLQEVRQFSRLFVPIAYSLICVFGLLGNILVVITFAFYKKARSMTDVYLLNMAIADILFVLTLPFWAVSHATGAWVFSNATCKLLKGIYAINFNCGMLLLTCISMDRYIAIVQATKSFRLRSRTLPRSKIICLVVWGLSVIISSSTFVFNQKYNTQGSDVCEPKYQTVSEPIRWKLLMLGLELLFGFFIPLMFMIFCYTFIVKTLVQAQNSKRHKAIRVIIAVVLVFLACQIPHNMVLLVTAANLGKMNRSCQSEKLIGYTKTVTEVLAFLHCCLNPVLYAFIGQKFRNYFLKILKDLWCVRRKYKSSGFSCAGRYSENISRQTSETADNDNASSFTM
# CXCR6 block – CXCR6 (human) receptor inhibition | O00574 | inhibition, % at 20 µM | CHO-K1 PathHunter CXCR6 beta-arrestin, luminescence | 360,000 tested, 0.36% active; in the data active = inhibition above about 34%, passing the limit was not always enough;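 also: antagonist mode with CXCL16 agonist at 10 nM final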
# EBI2 antag – EBI2 (human) antagonism; inhibition, % at 5 µM; P32249; 360,000 tested, 0.81% active; EBI2 beta-arrestin recruitment, luminescence, 7a,25-OHC stimulated; AID 651636; in the data active = inhibition above about 38%;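 also: enzyme fragment complementation signal reports receptor beta-arrestin coupling in cells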
# EBI2 antag conf – EBI2 (human) antagonism, single concentration confirmation; shares compounds with EBI2 antag; EBI2 beta-arrestin luminescence, 7a,25-OHC antagonism; inhibition, % at 5 µM; 2,400 tested, 29% active; AID 651997;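 active = inhibition of at least 50%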
# EBI2 ag – counter-screen for EBI2 antagonists: EBI2 agonist activity | shares compounds with EBI2 antag | EBI2-expressing cells, agonist mode, luminescence, 60 min; 0% vehicle, 100% 7α,25-dihydroxycholesterol control | activation, % at 5 µM | 2,400 tested, under 10 active | AID 652000;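 active = activation of at least 50%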
# bGal cs – counter-screen for EBI2 antagonists: E. coli beta-galactosidase inhibition; shares compounds with EBI2 antag; purified beta-galactosidase, luminescent Galacton Star, 15 min; inhibition, % at 5 µM; 2,400 tested, 1% active; AID 652176;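 active = replicate-average signal at least 3 plate SD below neutral wells, shown as high inhibition, flagging enzyme-inhibiting false positives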;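 also: higher means stronger loss of beta-gal luminescence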
# Hits are given with their value; i = inactive; nt = no result given. In the library only some 1.8% were active in any assay of this set; here they are far more common.
SMILES,APJ antag,APJ ag,B2AR ag,CCR6 antagonist,CXCR6 block,EBI2 antag,EBI2 antag conf,EBI2 ag,bGal cs
Cc1ccccc1CS(=O)(=O)Cc1ccc(C(=O)NCCc2ccccc2)o1,i,i,i,i,i,37,i,i,i
COc1cc(/C=c2\sc3n(c2=O)C(c2ccccc2)C(c2ccccc2)=NN=3)ccc1O (centres undefined),i,i,i,i,i,49,i,i,i
COC(=O)c1cc(=O)n(CCc2ccc(OC)cc2)c(=Nc2ccc(F)c(Cl)c2)s1,i,i,i,i,i,66,i,i,i
C=CCc1cc(/C=C2/NC(=O)N(CC(=O)OC)C2=O)cc(OC)c1O,i,i,i,i,i,i,nt,nt,nt
O=C(CCN1C(=O)/C(=C/c2ccccc2Cl)SC1=S)NNC(=O)c1cccnc1,i,i,i,i,i,i,nt,nt,nt
O=C(Cn1ncc2c(=O)oc3ccccc3c21)N(Cc1ccco1)C1CCCCC1,i,i,i,i,i,55.6,i,i,i
COc1ccc(C(O)P(=O)(OCc2ccccc2)c2ccc(N(C)C)cc2)cc1 (centres undefined),i,i,i,i,i,i,nt,nt,nt
Cc1cccc(Oc2ncnc3oc(-c4ccccc4)cc23)c1C,i,i,i,i,i,67,i,i,i
COCCOC(=O)c1c(NC(=O)CN2CCc3ccccc32)sc(C(N)=O)c1C,i,i,i,i,i,70.1,i,i,i
CCCCC[C@@H](C)N1C[C@@H](COCc2ccccc2)Oc2cc(N3CC[C@H](O)C3)ccc2S1(=O)=O,nt,nt,nt,nt,i,53,i,i,i
N#Cc1c(N2CCN(C(=O)c3ccccc3Cl)CC2)nc(-c2ccccc2)c2c1CCCC2,i,i,i,i,i,i,nt,nt,nt
COC(=O)c1ccc(Oc2ccc(S(=O)(=O)N3CCCCC3)cc2N)cc1,i,i,i,i,i,35,i,i,i
O=C(CSc1nnc(SCc2ccc(Cl)cc2)s1)N/N=C/c1ccc(Cl)cc1Cl,i,i,i,i,i,52,i,i,i
COc1ccc(OCC(=O)N(C)CC2COc3ccccc3O2)cc1 (centres undefined),i,i,i,i,i,46,i,i,i
CN(C)C(CNC(=O)c1ccc2c(=O)n(-c3ccccc3F)c(=S)[nH]c2c1)Cc1ccccc1 (centres undefined),i,i,i,i,i,i,nt,nt,nt
COc1cc(C(=O)NCCOc2ccc(Cl)cc2)ccc1OCc1c(C)noc1C,i,i,i,i,i,72,56,i,i
CC(NC(=O)COC(=O)/C=C/c1ccc(Cl)cc1)c1ccccc1 (centres undefined),i,i,i,i,i,48,i,i,i
Cc1cc(C)n2nc(C(=O)OCC(=O)N3CC(C)CC(C)C3)nc2n1 (centres undefined),i,i,i,i,i,i,nt,nt,nt
CCCCN(Cc1ccco1)C(=O)Cn1ncc2c(=O)oc3ccc(C)cc3c21,i,i,i,i,i,86.1,i,i,i
CC(C)N1C(=O)C(Cc2nc3ccccc3c(=O)n2-c2ccccc2)c2ccccc21 (centres undefined),i,i,i,i,i,i,nt,nt,nt
Cc1ccc(C(=O)N2CCC(C(=O)Nc3cccc([N+](=O)[O-])c3)CC2)cc1,i,i,i,i,i,i,nt,nt,nt
O=C(OCc1ccccc1)N1CCN(C(c2ccnc3ccccc23)c2nnnn2-c2ccc3c(c2)OCCO3)CC1 (centres undefined),nt,nt,nt,nt,i,60,i,i,i
Oc1[nH]c2ccccc2c1N=NC(=S)NCC1CCCO1 (centres undefined),i,i,i,i,i,i,nt,nt,nt
Cc1ccc(NC(=O)c2ccc(OCc3c(C)noc3C)cc2)cc1C,i,i,i,i,i,53,i,i,i
Cc1cccc(Oc2ncnc(N)c2[N+](=O)[O-])c1C,i,i,i,i,i,i,nt,nt,nt
SMILES,APJ antag,APJ ag,B2AR ag,CCR6 antagonist,CXCR6 block,EBI2 antag,EBI2 antag conf,EBI2 ag,bGal cs
Cc1cc(C2(c3ccc(O)c(C)c3)C(=O)Nc3ccccc32)ccc1O,i,i,i,i,i,67,i,i,i
N#C/C(=C\c1ccccc1)C(=O)Nc1cc(S(=O)(=O)N2CCOCC2)ccc1N1CCCC1,i,i,i,i,i,75,66,i,i
CN1CCN(C(=O)/C=C/c2cccc(Cl)c2)CC1,i,i,i,i,i,46,i,i,i
CC(=O)c1ccc(NC(=O)C(C)n2nc(-c3ccccc3)c3cc(Cl)ccc32)cc1 (centres undefined),i,i,i,i,i,44,i,i,i
COc1ccc(/C=N/NC(=O)CNC(=O)c2ccncc2)cc1,i,i,i,i,i,i,nt,nt,nt
Cc1cccc(OCCN2C(=O)C(=O)c3cccc(C)c32)c1,i,i,i,i,i,i,nt,nt,nt
COC(=O)C[C@@H]1CC[C@@H](NC(=O)Nc2cc(F)ccc2F)[C@@H](CO)O1,nt,nt,nt,nt,nt,i,nt,nt,nt
C=CCNc1nc2cc(-c3ccc(C(=O)N4CCOCC4)cc3)sc2c(=O)n1C,nt,nt,nt,nt,i,i,nt,nt,nt
COc1cccc(CN(C)C(=O)Cc2c[nH]c3ccccc23)c1,i,i,i,i,i,51.2,i,i,i
OC(COc1ccc(Cl)cc1)CN1CCN(c2ccccc2)CC1 (centres undefined),i,i,i,i,i,i,nt,nt,nt
CCCCNC(=O)n1c(SC)nc2ccccc21,i,i,i,i,i,i,nt,nt,nt
CN(C)c1ccnc2sc3c(SCc4ccc(Cl)cc4)ncnc3c12,i,i,i,i,i,54.3,i,i,i
Cc1cccc(C)c1N1CCN(C(=O)Nc2ccc3c(c2)OCCO3)CC1,i,i,i,i,i,63.9,54.4,i,i
CC1(C)OC(=O)C2=C(C[C@@H](CCOCc3ccccc3)O[C@@H]2c2ccc(F)cc2)O1,nt,nt,nt,nt,i,i,nt,nt,nt
C/C(=N\Nc1nc2ccccc2[nH]1)c1cc2ccccc2o1,i,i,i,i,i,i,nt,nt,nt
OC(COc1ccc(Cl)cc1)CSc1ccccn1 (centres undefined),i,i,i,i,i,52.5,i,i,i
COc1ccc(-c2csc(C(C)(NC(C)=O)c3ccccc3)n2)cc1 (centres undefined),nt,nt,nt,nt,i,i,nt,nt,nt
C[C@H]1CN([C@@H](C)CO)C(=O)c2cc(Br)cnc2O[C@@H]1CN(C)C(=O)C1CCC1,nt,nt,nt,nt,i,i,nt,nt,nt
CCN1CCN(Cc2ccc(NC(=O)c3cc(NC(=O)C(=O)c4c[nH]c5ccccc45)cc(OC)c3)cc2C(F)(F)F)CC1,i,i,i,i,i,i,nt,nt,nt
N/C(Cc1ccc(Cl)cc1)=N\OC(=O)c1ccc2ccccc2c1,i,i,i,i,i,48,i,i,i
CCOc1ccccc1NC(=O)NC(C)c1ccncc1 (centres undefined),i,i,i,i,i,i,nt,nt,nt
CC1=C/C(=N\NC(=S)Nc2cccnc2)CC(C)(C)C1,nt,nt,i,i,i,38.8,77.7,i,i
